Results as given in ChEMBL document CHEMBL5724801, “EUbOPEN Chemogenomics Library - Multiplex” (2024).
Values joined by “and” are separate entries in the source; they are usually repeats but may differ in a detail not shown here. Equal entries are not always repeated.

Tested on: Fibroblast
Assay: Multiplex assay against human fibroblast
Format: toxicity, cell-based
How it was run: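 With compound added, live cells were imaged on a CQ1 microscope at 37°C and 5% CO2; staining with Hoechst33342, BioTracker Green Microtubule Cytoskeleton Dye, MitoTracker Red and Annexin V Alexa Fluor 680 had been done at seeding. The CellPathfinder machine-learning gating scheme split cells into Hoechst high-intensity objects or normal cells, normal cells into healthy, pyknosed or fragmented nuclei, and pyknosed cells into mitotic or apoptotic. The tubulin, mitochondrial-mass and membrane-permeability phenotypes are per cents of healthy-nucleus cells.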

[1] = 12 h, 1 µM, compound concentration 1 uM
[2] = 12 h, 10 µM, compound concentration 10 uM
[3] = 24 h, 1 µM, compound concentration 1 uM
[4] = 24 h, 10 µM, compound concentration 10 uM
[5] = 48 h, 1 µM, compound concentration 1 uM
[6] = 48 h, 10 µM, compound concentration 10 uM

C[C@@H]1CN(Cc2ccc(F)cc2)CCN1C(=O)COc1ccc(Cl)cc1NC(N)=O [BX 471 FREE BASE]
Population Apoptotic (%) [1]: 23% and 38%
Population Fragmented Nuclei (%) [1]: 10% and 26%
Population Healthy Nuclei (%) [1]: 73% and 47%
Population Hoechst High Intensity Objects (%) [1]: 3% and 7%
Population Mitotic Cells (%) [1]: 76% and 61%
Population Normal (%) [1]: 96% and 92%
Population Pyknosed Nuclei (%) [1]: 15% and 26%
Population Tubulin-Different-Phenotype (%) [1]: 35% and 48%
Total Cell Count [1]: 138 and 182
Population Apoptotic (%) [2]: 38% and 40%
Population Fragmented Nuclei (%) [2]: 27% and 36%
Population Healthy Nuclei (%) [2]: 45% and 27%
Population Hoechst High Intensity Objects (%) [2]: 7% and 11%
Population Mitotic Cells (%) [2]: 61% and 60%
Population Normal (%) [2]: 92% and 88%
Population Pyknosed Nuclei (%) [2]: 26% and 35%
Population Tubulin-Different-Phenotype (%) [2]: 81% and 77%
Total Cell Count [2]: 240 and 126
Population Apoptotic (%) [3]: 52% and 51%
Population Fragmented Nuclei (%) [3]: 13% and 20%
Population Healthy Nuclei (%) [3]: 74% and 52%
Population Hoechst High Intensity Objects (%) [3]: 0% and 6%
Population Mitotic Cells (%) [3]: 47% and 48%
Population Normal (%) [3]: 99% and 93%
Population Pyknosed Nuclei (%) [3]: 11% and 27%
Population Tubulin-Different-Phenotype (%) [3]: 33% and 52%
Total Cell Count [3]: 147 and 160
Population Apoptotic (%) [4]: 43% and 46%
Population Fragmented Nuclei (%) [4]: 28% and 34%
Population Healthy Nuclei (%) [4]: 43% and 36%
Population Hoechst High Intensity Objects (%) [4]: 4% and 8%
Population Mitotic Cells (%) [4]: 56% and 53%
Population Normal (%) [4]: 95% and 91%
Population Pyknosed Nuclei (%) [4]: 28% and 29%
Population Tubulin-Different-Phenotype (%) [4]: 75% and 89%
Total Cell Count [4]: 225 and 118
Population Apoptotic (%) [5]: 55% and 63%
Population Fragmented Nuclei (%) [5]: 16% and 31%
Population Healthy Nuclei (%) [5]: 67% and 55%
Population Hoechst High Intensity Objects (%) [5]: 5%
Population Mitotic Cells (%) [5]: 45% and 36%
Population Normal (%) [5]: 94% and 97%
Population Pyknosed Nuclei (%) [5]: 15% and 13%
Population Tubulin-Different-Phenotype (%) [5]: 40% and 54%
Total Cell Count [5]: 138 and 172
Population Apoptotic (%) [6]: 58% and 41%
Population Fragmented Nuclei (%) [6]: 31% and 42%
Population Healthy Nuclei (%) [6]: 49% and 42%
Population Hoechst High Intensity Objects (%) [6]: 7% and 6%
Population Mitotic Cells (%) [6]: 41% and 58%
Population Normal (%) [6]: 92% and 93%
Population Pyknosed Nuclei (%) [6]: 18% and 14%
Population Tubulin-Different-Phenotype (%) [6]: 77% and 91%
Total Cell Count [6]: 234 and 122

C[C@H]1[C@H]2CC[C@H]3[C@@H]4CC=C5C[C@@H](N(C)C)CC[C@]5(C)[C@H]4CC[C@]23CN1C [CONESSINE]
Population Apoptotic (%) [1]: 45% and 29%
Population Fragmented Nuclei (%) [1]: 15% and 33%
Population Healthy Nuclei (%) [1]: 73% and 41%
Population Hoechst High Intensity Objects (%) [1]: 1% and 2%
Population Membrane Permeable-Phenotype (%) [1]: 0% and 7%
Population Mitochondria Different-Phenotype (%) [1]: 8% and 2%
Population Mitotic Cells (%) [1]: 55% and 70%
Population Normal (%) [1]: 98% and 97%
Population Pyknosed Nuclei (%) [1]: 11% and 24%
Population Tubulin-Different-Phenotype (%) [1]: 19% and 46%
Total Cell Count [1]: 174 and 101
Population Apoptotic (%) [2]: 37% and 43%
Population Fragmented Nuclei (%) [2]: 26%
Population Healthy Nuclei (%) [2]: 60% and 45%
Population Hoechst High Intensity Objects (%) [2]: 3%
Population Membrane Permeable-Phenotype (%) [2]: 5% and 8%
Population Mitochondria Different-Phenotype (%) [2]: 10% and 4%
Population Mitotic Cells (%) [2]: 62% and 56%
Population Normal (%) [2]: 96%
Population Pyknosed Nuclei (%) [2]: 13% and 28%
Population Tubulin-Different-Phenotype (%) [2]: 32% and 58%
Total Cell Count [2]: 189 and 110
Population Apoptotic (%) [3]: 43% and 40%
Population Fragmented Nuclei (%) [3]: 13% and 27%
Population Healthy Nuclei (%) [3]: 73% and 48%
Population Hoechst High Intensity Objects (%) [3]: 2% and 4%
Population Mitochondria Different-Phenotype (%) [3]: 4% and 6%
Population Mitotic Cells (%) [3]: 56% and 59%
Population Normal (%) [3]: 97% and 95%
Population Pyknosed Nuclei (%) [3]: 13% and 24%
Population Tubulin-Different-Phenotype (%) [3]: 22% and 61%
Total Cell Count [3]: 175 and 95
Population Apoptotic (%) [4]: 64% and 36%
Population Fragmented Nuclei (%) [4]: 28%
Population Healthy Nuclei (%) [4]: 61% and 39%
Population Hoechst High Intensity Objects (%) [4]: 3% and 2%
Population Membrane Permeable-Phenotype (%) [4]: 1% and 7%
Population Mitochondria Different-Phenotype (%) [4]: 7%
Population Mitotic Cells (%) [4]: 35% and 63%
Population Normal (%) [4]: 96% and 97%
Population Tubulin-Different-Phenotype (%) [4]: 27% and 60%
Total Cell Count [4]: 190 and 106
Population Apoptotic (%) [5]: 50% and 47%
Population Fragmented Nuclei (%) [5]: 17% and 37%
Population Healthy Nuclei (%) [5]: 73% and 45%
Population Hoechst High Intensity Objects (%) [5]: 5% and 0%
Population Membrane Permeable-Phenotype (%) [5]: 0% and 17%
Population Mitochondria Different-Phenotype (%) [5]: 3% and 8%
Population Mitotic Cells (%) [5]: 50% and 52%
Population Normal (%) [5]: 94% and 99%
Population Pyknosed Nuclei (%) [5]: 9% and 16%
Population Tubulin-Different-Phenotype (%) [5]: 27% and 63%
Total Cell Count [5]: 178 and 104
Population Apoptotic (%) [6]: 66% and 27%
Population Fragmented Nuclei (%) [6]: 26% and 29%
Population Healthy Nuclei (%) [6]: 62% and 48%
Population Hoechst High Intensity Objects (%) [6]: 6% and 2%
Population Membrane Permeable-Phenotype (%) [6]: 0% and 8%
Population Mitochondria Different-Phenotype (%) [6]: 4% and 6%
Population Mitotic Cells (%) [6]: 33% and 72%
Population Normal (%) [6]: 93% and 97%
Population Pyknosed Nuclei (%) [6]: 10% and 22%
Population Tubulin-Different-Phenotype (%) [6]: 25% and 62%
Total Cell Count [6]: 190 and 102

CCn1cnc2c(-c3ccc(F)c(-c4ccc(S(=O)(=O)CC)cc4OC)c3)cnnc21 [DARIGABAT]
Population Apoptotic (%) [1]: 6.38% and 17.39%
Population Fragmented Nuclei (%) [1]: 14.08% and 9%
Population Healthy Nuclei (%) [1]: 52.82% and 80.09%
Population Hoechst High Intensity Objects (%) [1]: 0%
Population Membrane Permeable-Phenotype (%) [1]: 4% and 1.78%
Population Mitochondria Different-Phenotype (%) [1]: 14.67% and 11.24%
Population Mitotic Cells (%) [1]: 93.62% and 82.61%
Population Normal (%) [1]: 100%
Population Tubulin-Different-Phenotype (%) [1]: 21.33% and 23.08%
Total Cell Count [1]: 142 and 211
Population Apoptotic (%) [2]: 12.5% and 19.64%
Population Healthy Nuclei (%) [2]: 48.7% and 72.25%
Population Hoechst High Intensity Objects (%) [2]: 0%
Population Membrane Permeable-Phenotype (%) [2]: 13.33% and 8.61%
Population Mitochondria Different-Phenotype (%) [2]: 14.67% and 16.56%
Population Mitotic Cells (%) [2]: 87.5% and 80.36%
Population Normal (%) [2]: 100%
Population Tubulin-Different-Phenotype (%) [2]: 54.67% and 72.85%
Total Cell Count [2]: 154 and 209
Population Apoptotic (%) [3]: 11.11% and 23.08%
Population Fragmented Nuclei (%) [3]: 13.37% and 6.44%
Population Healthy Nuclei (%) [3]: 60.47% and 87.13%
Population Hoechst High Intensity Objects (%) [3]: 0%
Population Membrane Permeable-Phenotype (%) [3]: 0.96% and 3.41%
Population Mitochondria Different-Phenotype (%) [3]: 9.62% and 6.82%
Population Mitotic Cells (%) [3]: 88.89% and 76.92%
Population Normal (%) [3]: 100%
Population Tubulin-Different-Phenotype (%) [3]: 19.23% and 19.89%
Total Cell Count [3]: 172 and 202
Population Apoptotic (%) [4]: 23.08% and 22.22%
Population Healthy Nuclei (%) [4]: 57.56% and 78.38%
Population Hoechst High Intensity Objects (%) [4]: 0%
Population Membrane Permeable-Phenotype (%) [4]: 11.11% and 3.45%
Population Mitochondria Different-Phenotype (%) [4]: 14.14% and 19.54%
Population Mitotic Cells (%) [4]: 76.92% and 77.78%
Population Normal (%) [4]: 100%
Population Tubulin-Different-Phenotype (%) [4]: 52.53% and 70.69%
Total Cell Count [4]: 172 and 222
Population Apoptotic (%) [5]: 28.57% and 56.25%
Population Fragmented Nuclei (%) [5]: 13.07% and 8%
Population Healthy Nuclei (%) [5]: 82.95% and 84%
Population Hoechst High Intensity Objects (%) [5]: 0%
Population Membrane Permeable-Phenotype (%) [5]: 1.37% and 1.79%
Population Mitochondria Different-Phenotype (%) [5]: 19.18% and 6.55%
Population Mitotic Cells (%) [5]: 71.43% and 43.75%
Population Normal (%) [5]: 100%
Total Cell Count [5]: 176 and 200
Population Apoptotic (%) [6]: 34.62% and 60%
Population Healthy Nuclei (%) [6]: 68.28% and 85.52%
Population Hoechst High Intensity Objects (%) [6]: 0%
Population Membrane Permeable-Phenotype (%) [6]: 4.72% and 11.64%
Population Mitochondria Different-Phenotype (%) [6]: 15.75% and 8.99%
Population Mitotic Cells (%) [6]: 65.38% and 40%
Population Normal (%) [6]: 100%
Population Tubulin-Different-Phenotype (%) [6]: 34.65% and 64.55%
Total Cell Count [6]: 186 and 221
